Source: ChEMBL document CHEMBL3351258, “An amidation/cyclization approach to the synthesis of N-hydroxyquinolinones and their biological evaluation as potential anti-plasmodial, anti-bacterial, and iron(II)-chelating agents” (Bioorg Med Chem Lett, 2015)
≈ marks a conversion by molar mass, not a printed value. Calls of active or inactive are those of the source. The rule behind the calls is not given here.

Tests used:
Staphylococcus aureus [1] = assay: Antibacterial activity against Staphylococcus aureus ATCC 25923 up to 1024 ug/ml incubated for 18 to 24 hrs followed by addition incubation for 18 to 24 hrs on MHA plates; format: functional, organism-based
Summary of the method: (§1)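 Read-out is the minimum bactericidal concentration (MBC), determined separately against Escherichia coli and Staphylococcus aureus.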

Staphylococcus aureus [2] = assay: Antibacterial activity against Staphylococcus aureus ATCC 25923 incubated for 18 to 24 hrs followed by addition incubation for 18 to 24 hrs on MHA plates; format: functional; summary of the method: as §1
Plasmodium falciparum [3] = assay: Antiplasmodial activity against Plasmodium falciparum 3D7 incubated for 36 to 42 hrs by Giemsa staining method; format: functional, organism-based
Summary of the method: (§2)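 In vitro maturation assay on the chloroquine-sensitive P. falciparum 3D7 strain.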

Escherichia coli [4] = assay: Antibacterial activity against Escherichia coli ATCC 25922 up to 1024 ug/ml incubated for 18 to 24 hrs followed by addition incubation for 18 to 24 hrs on MHA plates; format: functional, organism-based; summary of the method: as §1
Escherichia coli [5] = assay: Antibacterial activity against Escherichia coli ATCC 25922 incubated for 18 to 24 hrs followed by addition incubation for 18 to 24 hrs on MHA plates; format: functional; summary of the method: as §1
Plasmodium falciparum [6] = assay: Antiplasmodial activity against Plasmodium falciparum 3D7 up to 5092 ug/ml incubated for 36 to 42 hrs by Giemsa staining method; format: functional, organism-based; settings: in the assay text read “5092 ng/ml” for “5092 ug/ml”; summary of the method: as §2
[7] = Iron chelation activity assessed as drug level causing 50% iron chelation at 20 to 500 ug/ml using FeCl2 and ferrozine; format: physicochemical; settings: for EC50: read-out: Activity
Summary of the method: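 The value is the concentration giving 50% chelation ability (50% CA), reported in mM.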

[8] = Iron chelation activity at 500 ug/ml using FeCl2 and ferrozine; format: physicochemical
[9] = Plasmodium falciparum, 3D7, read-out: IC50

SMILES | IC50 (Plasmodium falciparum [3]; [9]) [µM] | IC50 (Plasmodium falciparum [3]) | Activity [7] | Activity [8] | EC50 [7] [µM] | Activity (Staphylococcus aureus [1]) | MBC (Staphylococcus aureus [2]) | Activity (Escherichia coli [4]) | MBC (Escherichia coli [5]) | Activity (Plasmodium falciparum [6])
Cc1ccccc1-c1c(O)c2ccccc2n(O)c1=O |  | Not Active |  |  |  | inactive | inactive | inactive | inactive | inactive
O=c1[nH]c2ccccc2cc1-c1cccc2ccccc12 |  | Not Active | Not Active | Not Active |  | inactive | inactive | inactive | inactive | inactive
O=c1c(-c2ccccc2)cc2ccccc2n1O | 14 |  |  |  |  | inactive | inactive | inactive | inactive | 
O=c1c(-c2ccccc2C(F)(F)F)c(O)c2ccccc2n1O |  | Not Active |  |  |  | inactive | inactive | inactive | inactive | inactive
O=c1c(-c2cccc3ccccc23)c(O)c2ccccc2n1O |  | Not Active |  |  | 280 |  | 1.7 mM (≈ 516 µg/mL) | inactive | inactive | inactive
O=c1c(-c2cccc3ccccc23)cc2ccccc2n1O | 2.6 |  |  |  |  | inactive | inactive | inactive | inactive | 
O=c1c(-c2ccccc2)c(O)c2ccccc2n1O |  | Not Active |  |  |  | inactive | inactive |  | 4 mM (≈ 1010 µg/mL) | inactive
O=c1c(-c2cccc3ccccc23)cc2c(F)cccc2n1O | 1.4 |  |  |  | 240 | inactive | inactive | inactive | inactive | 
O=c1c(-c2ccc3ccccc3c2)cc2ccccc2n1O | 2.9 |  |  |  |  |  | 3.6 mM (≈ 1030 µg/mL) | inactive | inactive | 
O=c1c(-c2ccc3ccccc3c2)c(O)c2ccccc2n1O |  | Not Active |  |  |  | inactive | inactive | inactive | inactive | inactive
C=C[C@]1(C)C[C@H](C)C[C@H](C)[C@H]1c1c(O)ccn(O)c1=O | 0.8 |  |  |  |  |  |  |  |  | 
O=c1c(-c2ccccc2C(F)(F)F)cc2ccccc2n1O | 5.9 |  |  |  |  |  | 3.4 mM (≈ 1040 µg/mL) | inactive | inactive | 
COc1ccccc1-c1c(O)c2ccccc2n(O)c1=O |  | Not Active |  |  |  | inactive | inactive | inactive | inactive | inactive

Now from value to compound, other results behind:

IC50 (Plasmodium falciparum [3]; [9]) [µM] | IC50 (Plasmodium falciparum [3]) | Activity [7] | Activity [8] | EC50 [7] [µM] | SMILES | Activity (Staphylococcus aureus [1]) | MBC (Staphylococcus aureus [2]) | Activity (Escherichia coli [4]) | MBC (Escherichia coli [5]) | Activity (Plasmodium falciparum [6])
4.2 |  |  |  |  | O=c1c(-c2cccc3ccccc23)cc2cc3c(cc2n1O)OCO3 | inactive | inactive | inactive | inactive | 
7.6 |  |  |  |  | COc1ccccc1-c1cc2ccccc2n(O)c1=O |  | 3.8 mM (≈ 1020 µg/mL) |  | 1.9 mM (≈ 508 µg/mL) | 
1.1 |  |  |  | 240 | O=c1c(-c2cccc3ccccc23)cc2cc(F)ccc2n1O | inactive | inactive | inactive | inactive | 
3.5 |  |  |  |  | Cc1ccccc1-c1cc2cc(O)ccc2n(O)c1=O |  | 3.8 mM (≈ 1020 µg/mL) |  | 1.9 mM (≈ 508 µg/mL) | 
5 |  |  |  | 280 | Cc1ccccc1-c1cc2c(F)cccc2n(O)c1=O | inactive | inactive | inactive | inactive | 
4.6 |  |  |  |  | Cc1ccccc1-c1cc2cc3c(cc2n(O)c1=O)OCO3 | inactive | inactive | inactive | inactive | 
5 |  |  |  |  | COc1cc2cc(-c3cccc4ccccc34)c(=O)n(O)c2cc1OC | inactive | inactive | inactive | inactive | 
2.5 |  |  |  |  | O=c1c(-c2cccc3ccccc23)cc2cc(O)ccc2n1O | inactive | inactive |  | 3.4 mM (≈ 1030 µg/mL) | 
1.9 |  |  |  |  | O=c1c(-c2cccc3ccccc23)cc2c3c(ccc2n1O)OCO3 |  | 3.1 mM (≈ 1030 µg/mL) | inactive | inactive | 
3 |  |  |  |  | Cc1ccccc1-c1cc2ccccc2n(O)c1=O |  | 4.1 mM (≈ 1030 µg/mL) | inactive | inactive | 
1.3 |  |  |  | 250 | COc1ccc2c(c1)cc(-c1cccc3ccccc13)c(=O)n2O | inactive | inactive | inactive | inactive | 
1.3 |  |  |  | 280 | COc1ccc2c(c1)cc(-c1ccccc1C)c(=O)n2O |  | 3.6 mM (≈ 1010 µg/mL) | inactive | inactive | 
5.5 |  |  |  |  | COc1cc2cc(-c3ccccc3C)c(=O)n(O)c2cc1OC | inactive | inactive | inactive | inactive | 
4.8 |  |  |  | 290 | Cc1ccccc1-c1cc2cc(F)ccc2n(O)c1=O | inactive | inactive | inactive | inactive | 
3.6 |  |  |  |  | Cc1ccccc1-c1cc2c3c(ccc2n(O)c1=O)OCO3 | inactive | inactive | inactive | inactive | 
